Reference: ChEMBL document CHEMBL3351566, “Blood schizontocidal and gametocytocidal activity of 3-hydroxy-N'-arylidenepropanehydrazonamides: a new class of antiplasmodial compounds” (J Med Chem, 2014)
pIC50: −log10 of the molar value.

Columns and labels:
Plasmodium falciparum [1] = experiment: Antiplasmodial activity against Plasmodium falciparum 3D7 asexual blood stages after 3 days by HRP2 detection based ELISA method; type: functional, organism-based; conditions: 3D7, 72 h
Procedure, shortened: (§1)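 HRP2-based growth inhibition of P. falciparum asexual blood stages, 3D7 (chloroquine-sensitive) or Dd2 (multidrug-resistant). IC50 from 12 serial dilutions. Mean of at least two independent experiments, each run in duplicate.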

Plasmodium falciparum [2] = experiment: Antiplasmodial activity against Plasmodium falciparum Dd2 asexual blood stages after 3 days by HRP2 detection based ELISA method; type: functional, organism-based; conditions: Dd2, 72 h; procedure, shortened: as §1
L6 = experiment: Cytotoxicity against rat L6 cells after 72 hrs by alamar blue assay; type: cell-based; conditions: L6, 72 h
[3] = Selectivity index, ratio of IC50 for rat L6 cells to IC50 for Plasmodium falciparum 3D7 asexual blood stages; type: toxicity, cell-based; conditions: read-out: Ratio IC50
Procedure, shortened: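 Selectivity index calculated as L6 cytotoxicity IC50 divided by P. falciparum 3D7 IC50, using unrounded cytotoxicity values.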

Plasmodium falciparum [4] = experiment: Gametocytocidal activity against transgenic Plasmodium falciparum NF54-pfs16-GFP late stage gametocytes after 72 hrs by mitotracker red CM-H2XRos dye based confocal imaging assay; type: functional, organism-based; conditions: NF54, 72 h
Procedure, shortened: (§2)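 Late-stage gametocytes stained with MitoTracker Red, imaged, and scored by viable elongated MTR-positive morphology. % inhibition set relative to a puromycin 100% inhibition control. Compounds in 4% DMSO, top concentration 120 or 40 μM. IC50 from 21 serial dilutions. Mean of two independent experiments, each in duplicate.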

Plasmodium berghei [5] = experiment: Antiplasmodial activity against Plasmodium berghei infected in mouse assessed as reduction in parasitemia level at 50 mg/kg, po dosed once daily for 4 days on 4, 24, 48 and 72 hrs post infection and measured on day 4; type: functional
Procedure, shortened: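 Peters 4-day test in P. berghei-infected mice, n = 3 per group. 50 mg/kg given orally once daily at 4, 24, 48 and 72 h postinfection. Dosed as a solution or suspension in 70/30 Tween 80/ethanol diluted 10× with water. Parasitemia read from blood taken on day 4 (96 h postinfection), expressed as % reduction versus an infected untreated control.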

Plasmodium berghei [6] = experiment: Antiplasmodial activity against Plasmodium berghei infected in mouse assessed as […] in mouse survival at 50 mg/kg, po dosed once daily for 4 days on 4, 24, 48 and 72 hrs post infection and measured on day 4 (reference value: 4 days); type: functional
Procedure, shortened: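 Standard Peters 4-day test in P. berghei-infected mice (n = 3 per group), dosed orally at 4, 24, 48 and 72 h post-infection. Compound was dissolved or suspended in 70/30 Tween 80/ethanol and diluted 10× with water. Blood for parasitemia was taken on day 4 (96 h). Survival was given as mean days, with parasite-free at day 30 taken as cure. Untreated infected controls were euthanized on day 4.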

[7] = Plasma concentration in Plasmodium berghei infected mouse at 50 mg/kg, po dosed once daily for 4 days on 4, 24, 48 and 72 hrs post infection and measured 1 hr post dose by HPLC-MS/MS method; type: ADME, organism-based; set-up: dose 50 mg/kg, route oral
Procedure, shortened: (§3)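 P. berghei-infected mice (n = 3 per group) given oral doses in 70/30 Tween 80/ethanol diluted 10× with water, at 4, 24, 48 and 72 h postinfection. Plasma drug levels (ng/mL) measured at 1, 4 and 24 h after oral treatment.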

[8] = Plasma concentration in Plasmodium berghei infected mouse at 50 mg/kg, po dosed once daily for 4 days on 4, 24, 48 and 72 hrs post infection and measured 4 hrs post dose by HPLC-MS/MS method; type: ADME, organism-based; set-up: dose 50 mg/kg, route oral; procedure, shortened: as §3
[9] = Plasma concentration in Plasmodium berghei infected mouse at 50 mg/kg, po dosed once daily for 4 days on 4, 24, 48 and 72 hrs post infection and measured 24 hrs post dose by HPLC-MS/MS method; type: ADME, organism-based; set-up: dose 50 mg/kg, route oral; procedure, shortened: as §3
Plasmodium falciparum [10] = experiment: Gametocytocidal activity against transgenic Plasmodium falciparum NF54-pfs16-GFP late stage gametocytes at 40 uM after 72 hrs by mitotracker red CM-H2XRos dye based confocal imaging assay; type: functional; conditions: NF54, 72 h; procedure, shortened: as §2
Mus musculus [11] = experiment: Toxicity in Plasmodium berghei infected mouse assessed as changes in general behaviors at 50 mg/kg, po dosed once daily for 4 days on 4, 24, 48 and 72 hrs post infection; type: organism-based; set-up: dose 50 mg/kg, route oral; conditions: in vivo
Procedure, shortened: (§4)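 P. berghei-infected mice (n = 3 per group) received four oral doses at 4, 24, 48 and 72 h post-infection. Vehicle was 70/30 Tween 80/ethanol diluted 10× with water. Mice were watched for acute toxicity signs: death, changes in general behaviour, and changes in physiological activities.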

Mus musculus [12] = experiment: Toxicity in Plasmodium berghei infected mouse assessed as changes in physiological activities at 50 mg/kg, po dosed once daily for 4 days on 4, 24, 48 and 72 hrs post infection; type: organism-based; set-up: dose 50 mg/kg, route oral; conditions: in vivo; procedure, shortened: as §4
Mus musculus [13] = experiment: Toxicity in Plasmodium berghei infected mouse assessed as mouse mortality level at 50 mg/kg, po dosed once daily for 4 days on 4, 24, 48 and 72 hrs post infection; type: organism-based; set-up: dose 50 mg/kg, route oral; conditions: in vivo; procedure, shortened: as §4
Plasmodium falciparum [14] = experiment: Gametocytocidal activity against transgenic Plasmodium falciparum NF54-pfs16-GFP late stage gametocytes at 120 uM after 72 hrs by mitotracker red CM-H2XRos dye based confocal imaging assay; type: functional; conditions: NF54, 72 h; procedure, shortened: as §2

| SMILES | pIC50 (Plasmodium falciparum [1]) | pIC50 (Plasmodium falciparum [2]) | pIC50 (L6) | selectivity ratio [3] | also measured |
| --- | --- | --- | --- | --- | --- |
| N/C(=N\N=C\c1ccccc1)C(O)c1cccc2ccccc12 (stereo not drawn) | 5.52 | 5.41 | 3.52 | 100 | – |
| N/C(=N\N=C\c1ccccc1)C(O)c1ccc2ccccc2c1 (stereo not drawn) | < 5.00 | < 5.00 | – | – | – |
| CCOc1cc(/C=N/N=C(\N)CC(O)c2cccc3ccccc23)ccc1O (stereo not drawn) | 6.60 | 6.35 | 5.38 | 17 | – |
| N/C(CC(O)c1cccc2ccccc12)=N\N=C\c1ccc(F)cc1 (stereo not drawn) | 7.22 | 6.70 | 4.72 | 321 | pIC50 (Plasmodium falciparum [4]): 6.11; inhibition in vivo at 50 mg/kg (Plasmodium berghei [5]): 40%; MSD (Plasmodium berghei [6]): 6.7 days; concentration at 1 h [7]: 316 ng/mL; concentration at 4 h [8]: 145 ng/mL; concentration at 24 h [9]: < 5 ng/mL |
| N/C(CC(O)c1cccc2ccccc12)=N\N=C\c1cccc(Br)c1 (stereo not drawn) | 7.04 | 7.03 | 5.41 | 43 | – |
| N/C(CC(O)c1cccc2ccccc12)=N\N=C\c1ccc(F)cc1F (stereo not drawn) | 6.72 | 6.72 | 5.38 | 22 | – |
| N/C(CC(O)c1cccc2ccccc12)=N\N=C\c1ccc(Cl)c(Cl)c1 (stereo not drawn) | 6.60 | 6.72 | 4.80 | 63 | – |
| N/C(CC(O)c1cccc2ccccc12)=N\N=C\c1cccnc1 (stereo not drawn) | 5.57 | 5.96 | 4.66 | 8 | – |
| N/C(CC(O)c1cccc2ccccc12)=N\N=C\c1ccco1 (stereo not drawn) | 6.29 | 6.42 | 3.84 | 284 | – |
| C/C(=N\N=C(/N)CC(O)c1cccc2ccccc12)c1ccc(F)cc1 (stereo not drawn) | 6.40 | 6.13 | 4.47 | 86 | – |
| Cc1ccc(/C=N/N=C(\N)CC(O)c2ccc3ccccc3c2)cc1 (stereo not drawn) | 6.27 | 6.42 | 3.99 | 190 | – |
| N/C(CC(O)c1ccc2ccccc2c1)=N\N=C\c1ccc(C(F)(F)F)cc1 (stereo not drawn) | < 5.00 | < 5.00 | – | – | – |
| CCOc1cc(/C=N/N=C(\N)CC(O)c2ccc3ccccc3c2)ccc1O (stereo not drawn) | 5.96 | 5.89 | 4.11 | 71 | – |
| N/C(CC(O)c1ccc2ccccc2c1)=N\N=C\c1ccc(Cl)c(Cl)c1 (stereo not drawn) | 5.72 | 6.15 | 4.00 | 52 | – |
| N/C(CC(O)c1ccc2ccccc2c1)=N\N=C\c1cccnc1 (stereo not drawn) | < 5.00 | < 5.00 | – | – | – |
| N/C(CC(O)c1cc2ccccc2c2ccccc12)=N\N=C\c1ccc(F)cc1 (stereo not drawn) | 8.08 | 7.96 | 4.80 | 1890 | pIC50 (Plasmodium falciparum [4]): 6.43; inhibition in vivo at 50 mg/kg (Plasmodium berghei [5]): 99.6%; MSD (Plasmodium berghei [6]): 10 days; concentration at 1 h [7]: 4690 ng/mL; concentration at 4 h [8]: 3100 ng/mL; concentration at 24 h [9]: 86.1 ng/mL; Activity (Mus musculus [11]): Non-toxic; Activity (Mus musculus [12]): Non-toxic; Activity (Mus musculus [13]): Non-toxic |
| O[C@@H](c1cc(C(F)(F)F)nc2c(C(F)(F)F)cccc12)[C@H]1CCCCN1 (relative stereo) [(S,R)-MEFLOQUINE] | – | – | 5.35 | – | pIC50 (Plasmodium falciparum [4]): 7.00 |
| C[C@H]1[C@H](OC(=O)CCC(=O)O)O[C@@H]2O[C@@]3(C)CC[C@H]4[C@H](C)CC[C@@H]1[C@@]24OO3 [ARTESUNATE] | – | 8.70 | 4.62 | – | pIC50 (Plasmodium falciparum [4]): 7.36 |
| CCN(CC)CCCC(C)Nc1ccnc2cc(Cl)ccc12 (stereo not drawn) [CHLOROQUINE] | – | – | 4.11 | – | inhibition at 120 µM (Plasmodium falciparum [14]): 44% |
| COc1cc([C@@H]2c3cc4c(cc3[C@H](O)[C@H]3COC(=O)[C@H]23)OCO4)cc(OC)c1OC [PODOFILOX] | 5.04 | 5.08 | 8.01 | 0.0016 | – |

Now from value to compound, other results behind:

| pIC50 (Plasmodium falciparum [1]) | pIC50 (Plasmodium falciparum [2]) | SMILES | pIC50 (L6) | selectivity ratio [3] | also measured |
| --- | --- | --- | --- | --- | --- |
| 7.00 | 6.62 | N/C(CC(O)c1cccc2ccccc12)=N\N=C\c1ccccc1 (stereo not drawn) | 4.77 | 170 | – |
| 6.72 | 7.21 | Cc1ccc(/C=N/N=C(\N)CC(O)c2cccc3ccccc23)cc1 (stereo not drawn) | 5.17 | 36 | – |
| 6.96 | 6.52 | N/C(CC(O)c1cccc2ccccc12)=N\N=C\c1ccc(C(F)(F)F)cc1 (stereo not drawn) | 4.59 | 234 | – |
| 7.08 | 6.68 | COc1ccc(/C=N/N=C(\N)CC(O)c2cccc3ccccc23)cc1 (stereo not drawn) | 5.20 | 76 | – |
| 6.74 | 6.26 | N/C(CC(O)c1cccc2ccccc12)=N\N=C\c1ccc(F)c(F)c1 (stereo not drawn) | 4.77 | 95 | – |
| 6.62 | 6.21 | CCC/C(=N\N=C(/N)CC(O)c1cccc2ccccc12)c1ccccc1 (stereo not drawn) | 4.54 | 120 | – |
| 6.42 | 6.21 | COc1ccc(/C=N/N=C(\N)CC(O)c2ccc3ccccc3c2)cc1 (stereo not drawn) | 4.16 | 182 | – |
| 5.70 | 5.60 | N/C(CC(O)c1ccc2ccccc2c1)=N\N=C\c1ccc(F)cc1 (stereo not drawn) | < 3.53 | > 149 | inhibition at 40 µM (Plasmodium falciparum [10]): 25% |
| 5.40 | < 5.00 | N/C(CC(O)c1ccc2ccccc2c1)=N\N=C\c1ccc(F)cc1F (stereo not drawn) | 4.03 | 23 | – |
| < 5.00 | < 5.00 | N/C(CC(O)c1ccc2ccccc2c1)=N\N=C\c1ccco1 (stereo not drawn) | – | – | – |
| 7.80 | 7.55 | N/C(CC(O)c1cc2ccccc2c2ccccc12)=N\N=C\c1ccccc1 (stereo not drawn) | 5.21 | 383 | pIC50 (Plasmodium falciparum [4]): 6.74 |
